Reference: ChEMBL document CHEMBL4689842, “EUbOPEN Chemogenomics Library wave 1” (2021)

System: HEK-293T
Assay: Multiplex assay against HEK293T;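 for Population Tubulin-Different-Phenotype (%): share of the cells with healthy nuclei that show this phenotype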
Format: toxicity, cell-based
Settings: human
How it was run: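 Live cells were stained at seeding with Hoechst33342, BioTracker Green Microtubule Cytoskeleton Dye, MitoTracker Red and Annexin V Alexa Fluor 680, then imaged on a CQ1 microscope at 37°C and 5% CO2 after compound addition. CellPathfinder machine-learning gating split cells into Hoechst high-intensity objects or normal cells. Normal cells were split into healthy, pyknosed or fragmented nuclei, and pyknosed cells into mitotic or apoptotic. Tubulin, mitochondrial-mass and membrane-permeability phenotypes are per cents of healthy-nucleus cells.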

[1] = 12 h, 1 µM, compound concentration 1 uM, replicate 1
[2] = 12 h, 1 µM, compound concentration 1 uM, replicate 2
[3] = 12 h, 10 µM, compound concentration 10 uM, replicate 1
[4] = 12 h, 10 µM, compound concentration 10 uM, replicate 2
[5] = 24 h, 1 µM, compound concentration 1 uM, replicate 1
[6] = 24 h, 1 µM, compound concentration 1 uM, replicate 2
[7] = 24 h, 10 µM, compound concentration 10 uM, replicate 1
[8] = 24 h, 10 µM, compound concentration 10 uM, replicate 2
[9] = 48 h, 1 µM, compound concentration 1 uM, replicate 1
[10] = 48 h, 1 µM, compound concentration 1 uM, replicate 2
[11] = 48 h, 10 µM, compound concentration 10 uM, replicate 1
[12] = 48 h, 10 µM, compound concentration 10 uM, replicate 2

Structure (SMILES): Cc1c(-c2ccc(O)cc2)n(Cc2ccc(OCCN3CCCCCC3)cc2)c2ccc(O)cc12 [BAZEDOXIFENE]
- Population Apoptotic (%) [1]: 40%
- Population Fragmented Nuclei (%) [1]: 15%
- Population Healthy Nuclei (%) [1]: 32%
- Population Hoechst High Intensity Objects (%) [1]: 16%
- Population Membrane Permeable-Phenotype (%) [1]: 0%
- Population Mitochondria Different-Phenotype (%) [1]: 93%
- Population Mitotic Cells (%) [1]: 59%
- Population Normal (%) [1]: 83%
- Population Pyknosed Nuclei (%) [1]: 52%
- Population Tubulin-Different-Phenotype (%) [1]: 77%
- Population Apoptotic (%) [2]: 12%
- Population Fragmented Nuclei (%) [2]: 10%
- Population Healthy Nuclei (%) [2]: 43%
- Population Hoechst High Intensity Objects (%) [2]: 6%
- Population Membrane Permeable-Phenotype (%) [2]: 11%
- Population Mitochondria Different-Phenotype (%) [2]: 36%
- Population Mitotic Cells (%) [2]: 87%
- Population Normal (%) [2]: 93%
- Population Pyknosed Nuclei (%) [2]: 46%
- Population Tubulin-Different-Phenotype (%) [2]: 38%
- Total Cell Count [2]: 168
- Population Fragmented Nuclei (%) [3]: 14%
- Population Healthy Nuclei (%) [3]: 8%
- Population Hoechst High Intensity Objects (%) [3]: 21%
- Population Membrane Permeable-Phenotype (%) [3]: 0%
- Population Mitochondria Different-Phenotype (%) [3]: 90%
- Population Normal (%) [3]: 78%
- Population Pyknosed Nuclei (%) [3]: 77%
- Population Tubulin-Different-Phenotype (%) [3]: 72%
- Total Cell Count [3]: 161
- Population Apoptotic (%) [4]: 88%
- Population Fragmented Nuclei (%) [4]: 9%
- Population Healthy Nuclei (%) [4]: 7%
- Population Hoechst High Intensity Objects (%) [4]: 10%
- Population Membrane Permeable-Phenotype (%) [4]: 10%
- Population Mitochondria Different-Phenotype (%) [4]: 100%
- Population Mitotic Cells (%) [4]: 11%
- Population Normal (%) [4]: 89%
- Population Pyknosed Nuclei (%) [4]: 83%
- Population Tubulin-Different-Phenotype (%) [4]: 100%
- Total Cell Count [4]: 159
- Population Apoptotic (%) [5]: 44%
- Population Fragmented Nuclei (%) [5]: 13%
- Population Healthy Nuclei (%) [5]: 45%
- Population Hoechst High Intensity Objects (%) [5]: 13%
- Population Membrane Permeable-Phenotype (%) [5]: 5%
- Population Mitochondria Different-Phenotype (%) [5]: 84%
- Population Mitotic Cells (%) [5]: 55%
- Population Normal (%) [5]: 86%
- Population Pyknosed Nuclei (%) [5]: 40%
- Population Tubulin-Different-Phenotype (%) [5]: 54%
- Total Cell Count [5]: 180
- Population Apoptotic (%) [6]: 18%
- Population Fragmented Nuclei (%) [6]: 8%
- Population Healthy Nuclei (%) [6]: 50%
- Population Hoechst High Intensity Objects (%) [6]: 8%
- Population Membrane Permeable-Phenotype (%) [6]: 9%
- Population Mitochondria Different-Phenotype (%) [6]: 40%
- Population Mitotic Cells (%) [6]: 81%
- Population Normal (%) [6]: 91%
- Population Tubulin-Different-Phenotype (%) [6]: 53%
- Total Cell Count [6]: 207
- Population Apoptotic (%) [7]: 96%
- Population Fragmented Nuclei (%) [7]: 13%
- Population Healthy Nuclei (%) [7]: 9%
- Population Hoechst High Intensity Objects (%) [7]: 21%
- Population Membrane Permeable-Phenotype (%) [7]: 0%
- Population Mitochondria Different-Phenotype (%) [7]: 100%
- Population Mitotic Cells (%) [7]: 3%
- Population Normal (%) [7]: 78%
- Population Pyknosed Nuclei (%) [7]: 76%
- Population Tubulin-Different-Phenotype (%) [7]: 92%
- Total Cell Count [7]: 175
- Population Apoptotic (%) [8]: 90%
- Population Fragmented Nuclei (%) [8]: 9%
- Population Healthy Nuclei (%) [8]: 5%
- Population Hoechst High Intensity Objects (%) [8]: 8%
- Population Membrane Permeable-Phenotype (%) [8]: 33%
- Population Mitochondria Different-Phenotype (%) [8]: 88%
- Population Mitotic Cells (%) [8]: 10%
- Population Normal (%) [8]: 91%
- Population Pyknosed Nuclei (%) [8]: 84%
- Population Tubulin-Different-Phenotype (%) [8]: 88%
- Total Cell Count [8]: 168
- Population Apoptotic (%) [9]: 39%
- Population Fragmented Nuclei (%) [9]: 14%
- Population Healthy Nuclei (%) [9]: 69%
- Population Hoechst High Intensity Objects (%) [9]: 9%
- Population Membrane Permeable-Phenotype (%) [9]: 3%
- Population Mitochondria Different-Phenotype (%) [9]: 41%
- Population Mitotic Cells (%) [9]: 60%
- Population Normal (%) [9]: 90%
- Population Pyknosed Nuclei (%) [9]: 16%
- Population Tubulin-Different-Phenotype (%) [9]: 40%
- Total Cell Count [9]: 275
- Population Apoptotic (%) [10]: 12%
- Population Fragmented Nuclei (%) [10]: 3%
- Population Healthy Nuclei (%) [10]: 75%
- Population Hoechst High Intensity Objects (%) [10]: 2%
- Population Membrane Permeable-Phenotype (%) [10]: 4%
- Population Mitochondria Different-Phenotype (%) [10]: 19%
- Population Mitotic Cells (%) [10]: 87%
- Population Normal (%) [10]: 97%
- Population Pyknosed Nuclei (%) [10]: 21%
- Population Tubulin-Different-Phenotype (%) [10]: 32%
- Total Cell Count [10]: 314
- Population Apoptotic (%) [11]: 91%
- Population Fragmented Nuclei (%) [11]: 22%
- Population Healthy Nuclei (%) [11]: 1%
- Population Hoechst High Intensity Objects (%) [11]: 23%
- Population Membrane Permeable-Phenotype (%) [11]: 0%
- Population Mitochondria Different-Phenotype (%) [11]: 100%
- Population Mitotic Cells (%) [11]: 8%
- Population Normal (%) [11]: 76%
- Population Pyknosed Nuclei (%) [11]: 75%
- Population Tubulin-Different-Phenotype (%) [11]: 50%
- Total Cell Count [11]: 178
- Population Apoptotic (%) [12]: 95%
- Population Fragmented Nuclei (%) [12]: 20%
- Population Healthy Nuclei (%) [12]: 6%
- Population Hoechst High Intensity Objects (%) [12]: 9%
- Population Membrane Permeable-Phenotype (%) [12]: 20%
- Population Mitochondria Different-Phenotype (%) [12]: 90%
- Population Mitotic Cells (%) [12]: 4%
- Population Normal (%) [12]: 90%
- Population Pyknosed Nuclei (%) [12]: 72%
- Population Tubulin-Different-Phenotype (%) [12]: 90%
- Total Cell Count [12]: 163
